NOD2 RIPK2 PPI – NOD2-RIPK2 binding disruptors in cells, primary screen, fluorescence, CHO cells, BLA complementation; Receptor-interacting serine/threonine-protein kinase 2 (Homo sapiens), O43353; CCF4 ratio; inhibition, % at 4.98 µM; actives 0.38% (n = 360,000); AID 624267, 2012; in the data active = inhibition above about 21%;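 also: 0% = vehicle only and 100% = reference blocker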
MC4R antag cAMP – MC4R antagonists of cAMP signaling, primary screen, cell-based, TR-FRET, antagonist arm of biased-ligand search; MC4R-expressing cells, MTII-stimulated cAMP, LANCE TR-FRET; inhibition, % at 6.5 µM; actives 0.48% (n = 360,000);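 active = inhibition above its plate's cutoff, the mean of tested wells on that plate plus 3 SD, cut at about 29% in these data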;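 also: 0% = Melanotan II alone and 100% = Melanotan II plus saturating MCL0020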
Target sequence (P32245 whole entry, looked up): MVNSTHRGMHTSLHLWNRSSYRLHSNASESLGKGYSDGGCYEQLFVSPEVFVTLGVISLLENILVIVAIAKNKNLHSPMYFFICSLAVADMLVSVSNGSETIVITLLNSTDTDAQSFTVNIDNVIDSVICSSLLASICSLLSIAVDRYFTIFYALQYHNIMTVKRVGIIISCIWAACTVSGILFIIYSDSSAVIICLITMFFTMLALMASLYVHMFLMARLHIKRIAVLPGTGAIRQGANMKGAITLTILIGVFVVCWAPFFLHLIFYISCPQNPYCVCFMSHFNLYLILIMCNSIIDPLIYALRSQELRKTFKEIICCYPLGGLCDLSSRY
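system = U2OS cells with stable human MC4R expression | also added = Melanotan II challenge after compound preincubation | dosing = one concentration, 6.5 µM nominal | incubation = compound 30 min, challenge 1 h, detection 1 h | measured by = TR-FRET with Eu-cAMP and labeled anti-cAMP, 671 nm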
TLR4-MyD88 BLA – inhibitors of TLR4-MyD88 association in cells, primary screen, cell-based, HeLa CL3-4, BLA complementation, FRET ratio; actives 0.18% (n = 200,000); HeLa CL3-4 TLR4/MyD88 BLA complementation; inhibition, % at 8.4 µM; in the data active = inhibition above about 25%;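 also: 0% = vehicle and 100% = reference inhibitor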
MC4R ag barr – MC4R agonists recruiting beta-arrestin, primary screen, cell-based, luminescence, agonist arm of biased-ligand search | Melanocortin receptor 4 (Homo sapiens), P32245 | U2OS MC4R beta-arrestin complementation; percent of melanotan II response, DMSO zero | activation, % at 8.9 µM | actives 0.98% (n = 360,000) | AID 540308, 2011;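 active = activation above a per-plate cutoff, the mean activation of sample wells on that plate plus 3 SD, cut at about 8% in these data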
TLR9-MyD88 inh – inhibitors of TLR9-MyD88 association in cells, primary screen, cell-based, CHO, BLA complementation, fluorescence. Toll-like receptor 9 (Homo sapiens) + Myeloid differentiation primary response protein …. inhibition, % at 4.98 µM. CCF4 FRET ratio. AID 504734, 2011. actives 0.21% (n = 340,000);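 active = inhibition above the mean over all tested compounds plus 3 SD, cut at about 21% in these data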;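 also: 0% = DMSO only wells and 100% = clavulanate BLA inhibitor control wells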
MC4R barr conf – MC4R beta-arrestin agonists, retest, confirmation, cell-based, luminescence, U2OS | activation, % at 8.9 µM | actives 31% (n = 2,400) | shares compounds with MC4R ag barr | U2OS MC4R beta-arrestin recruitment; scaled DMSO 0%, Melanotan II 100%;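 active = mean activation across replicates above the hit cutoff set in the earlier primary screen, cut at about 8% in these data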
MOR DOR agonist – agonists of MOR-DOR heterodimerization, counter-screen for MC4R biased agonist project, cell-based, luminescence | shares compounds with MC4R ag barr | activation, % at 9.2 µM | U2OS PathHunter beta-arrestin, beta-gal luminescence; percent of deltorphin B response, DMSO zero | actives 5.8% (n = 2,400);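 active = mean activation across replicates exceeds the hit threshold derived in the earlier primary screen, cut at about 18% in these data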;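 also: 100% = deltorphin B at 0.9 µM final and 0% = DMSO alone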
The depositor's hits bear a star; / = no result shown. A selection: hits, their analogues and other compounds. The true share with any hit is near 1.8%.

SMILES	NOD2 RIPK2 PPI	MC4R antag cAMP	TLR4-MyD88 BLA	MC4R ag barr	TLR9-MyD88 inh	MC4R barr conf	MOR DOR agonist
CCN(Cc1ccccc1)S(=O)(=O)c1ccc(S(=O)(=O)N(Cc2ccccn2)Cc2ccco2)cc1	-1	-2	-17	13*	2	4	3
CCCOc1ccc(C(=O)Nc2nc(C)c(Cc3ccc4c(c3)OCO4)s2)cc1	-19	3	0	47*	3	13*	4
O=C(CCN1C(=O)/C(=C/C=C/c2ccccc2)SC1=S)Nc1cccnc1	3	-7	5	12*	0	32*	13
Cc1ccc(CCc2nnc(SCC(=O)Nc3cccc(Cl)c3)n2-c2ccccc2)o1	8	-1	8	27*	-19	3	8
C(=N\NC1=Nc2cccc3cccc1c23)/c1cccnc1	10	2	8	-2	-1	/	/
CN(C)c1ccc(/C=C/c2cc[n+]([O-])cc2)cc1	/	/	7	/	/	/	/
COc1cc(F)ccc1-c1csc(C(O)c2ccc(F)cc2)n1 (centres undefined)	-1	5	/	14*	/	-1	8
Cc1cccc(Nc2nc(N)nc(CCl)n2)c1C	-3	14	/	25*	/	23*	37*
O=C(COC(=O)c1c[nH]c2ccccc12)Nc1ccc([N+](=O)[O-])cc1	2	-6	/	-3	-5	/	/
COc1ccc(C(=O)/C=C2/C(=O)Nc3ccccc32)cc1OC	10	-9	/	-1	5	/	/
Cc1cccc(OCC(=O)Nc2ccc3c(c2)nc2n3CCOC2)c1	-15	10	/	-2	-1	/	/
CC(/C=C/C=C/c1ccccc1)=N/NC(=O)C(O)c1ccccc1 (centres undefined)	-1	-8	/	1	2	/	/
O=C(NCC(c1ccco1)N1CCc2ccccc21)C(=O)Nc1ccccc1 (centres undefined)	1	6	/	11*	-2	1	4
Cc1cccc(NCC(=O)N/N=C\c2cccc(Oc3ccccc3)c2)c1	4	-2	15	12*	-2	3	4
COc1ccc(C)cc1Nc1n[n+](-c2ccccc2)c(-c2c(OC)ccc3ccccc23)s1	4	4	/	-1	-2	/	/
Cc1ccc(S(C)(=O)=N/C=C2\C(=O)c3sccc3N(C)S2(=O)=O)cc1 (centres undefined)	-7	2	/	-2	-4	/	/
CSc1ccc(OC2(C)CCN(Cc3ccc(C(C)C)cc3)C2)cc1 (centres undefined)	2	5	/	12*	/	2	6
CCCCCNC(=O)C(c1cc2ccccc2o1)n1c(=O)c(-c2ccccc2)nc2ccccc21 (centres undefined)	-13	/	/	/	/	/	/
Cc1ccc(C(=O)N/N=C\c2ccc(-c3ccc(Cl)c(Cl)c3)o2)cn1	9	-7	/	11*	-7	8.4*	6
COc1ccc(N2CCOCC2)c(NC(=O)c2cccs2)c1	-7	17	/	0	-4	/	/
Cc1ccc2c(c1)c(C1=c3ccccc3=NC1=O)c(O)n2C	12	-6	/	-2	12	/	/
Cc1noc(C)c1CSc1nc2sc(C)c(C)c2c(=O)n1-c1ccccc1	-9	7	7	11*	-8	-2	5
O=C(CSc1ccccc1)Nc1nccs1	2	4	11	-1	-7	/	/
CCOC(=O)/C(C#N)=C(C)/C=C1\Sc2ccccc2N1CC	-3	-16	-6	18*	-5	15*	2
NNC(=O)c1ccc(CSc2nc3ccccc3s2)cc1	5	2	3	-4	-4	/	/
SMILES	NOD2 RIPK2 PPI	MC4R antag cAMP	TLR4-MyD88 BLA	MC4R ag barr	TLR9-MyD88 inh	MC4R barr conf	MOR DOR agonist
Cc1ccc(NC(=O)c2ccc(N/N=C/c3cccc(O)c3)c([N+](=O)[O-])c2)cc1	0	-8	0	9.9*	3	5	15
Cc1ccc(S(=O)(=O)N2CCC(NC(=O)c3ccccc3)CC2)cc1	1	15	-2	-2	7	/	/
COCOc1cccc(CN2CCC2(C)C(=O)Nc2ccc(C)cc2)c1 (centres undefined)	-1	3	/	-1	/	/	/
Cc1ccc(NC(=O)OCc2cc(-c3ccccc3)on2)cc1	-5	-5	21	11*	1	1	6
COc1cccc(OCC(=O)NC2CCS(=O)(=O)C2)c1 (centres undefined)	-11	-2	/	-4	-1	/	/
COc1ccc(-n2ncc3c(N4CCN(Cc5ccccc5)CC4)ncnc32)cc1	-2	11	-9	1	-6	/	/
CNC(=S)N1N=C(c2cccs2)CC1c1ccc(F)cc1 (centres undefined)	-2	-4	/	0	8	/	/
CCN1C(=O)/C(=C\N2CCN(c3ccc(F)cc3)CC2)SC1=S	-7	1	-3	19*	-16	2	6
Cc1cc(C(=O)COc2ccc([N+](=O)[O-])cc2)c(C)n1C1CC1	3	1	/	0	-2	/	/
CC(C)c1ccc(NC(=S)NCc2ccc3c(c2)OCO3)cc1	7	9	-8	12*	-3	1	6
O=C(CN(CCc1ccccc1)S(=O)(=O)c1ccc(Cl)cc1)N/N=C/c1ccc2c(c1)OCO2	4	7	5	25*	7	7	5
COc1ccc(C(=O)Nc2cccc([N+](=O)[O-])c2)cc1Br	-5	-10	-29	22*	13	8.9*	13
O=C(CN1CCN(c2ccccc2)CC1)NC(=O)NCc1ccccc1	-1	5	/	14*	-8	5	2
COc1ccc(Cn2c(=S)[nH]c3ccccc3c2=O)cc1	-2	1	/	11*	-1	-3	3
CCOc1ccc(N(CC(=O)Nc2ccc(F)c(F)c2)S(=O)(=O)c2c(C)noc2C)cc1	-8	-1	3	9.6*	6	1	7
O=C(Nc1ccc(F)cc1F)c1c(C(F)(F)F)ccnc1Oc1cccc(C(F)(F)F)c1	-9	-2	/	20*	5	1	4

Compound activity (PubChem)
